# Screening results as filed in PubChem.
# FXIIa inh: human FXIIa protease inhibitors, primary screen, biochemical, 1536-well. Coagulation factor XII (Homo sapiens), P00748. AID 800, 2007. purified FXIIa, Boc-QGR-AMC fluorogenic substrate, 2 h. inhibition, % at 5 µM. 220,000 compounds, 0.3% hits; in the data active = inhibition above about 40%
# hK5 inh: human KLK5 protease inhibitors, primary screen, biochemical, 1536-well; recombinant hK5, fluorogenic AMC substrate cleavage; inhibition, % at 5 µM; Kallikrein-5 (Homo sapiens), Q9Y337; 210,000 compounds, 0.59% hits;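 active = inhibition of 40% or more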
# Target sequence (Q9Y337 67-293 limits assumed): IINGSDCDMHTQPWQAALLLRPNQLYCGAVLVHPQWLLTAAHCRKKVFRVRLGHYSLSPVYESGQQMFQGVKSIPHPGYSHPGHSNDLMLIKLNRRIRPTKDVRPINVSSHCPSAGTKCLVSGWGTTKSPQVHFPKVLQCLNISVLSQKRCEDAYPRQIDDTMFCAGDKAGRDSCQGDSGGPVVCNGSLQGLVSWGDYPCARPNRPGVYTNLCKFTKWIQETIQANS
# FXIa inh: human FXIa protease inhibitors, primary screen, biochemical, 1536-well; inhibition, % at 5 µM; 220,000 compounds, 0.14% hits; Coagulation factor XI (Homo sapiens), P03951; purified FXIa, Boc-Glu-Ala-Arg-AMC fluorogenic substrate;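 active = inhibition of at least 40%; inactive = inhibition below 40%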;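 note: fluorescence of freed AMC excited at 355 nm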
# HSV augment: enhancers of HSV replication in host cells, fold increase, host cell viability; AID 1956, 2009; HSV replication augmentation in cells; maximum fold increase; 220,000 compounds, 0.005% hits; in the data active = maximum fold increase above about 1.5; tested in PC3 cells
# Furin inh: human furin inhibitors, primary screen, biochemical, fluorescence intensity. P09958. purified furin, fluorogenic substrate cleavage. inhibition, % at 20 µM or 30 µM. 220,000 compounds, 0.061% hits. AID 463115, 2010; in the data active = inhibition above about 25%
# Thrombin inh: human alpha-thrombin inhibitors, primary screen, counter-screen for coagulation protease inhibitor project, biochemical, 1536-well, fluorogenic AMC substrate. Prothrombin (Homo sapiens), P00734. inhibition, % at 5 µM. 220,000 compounds, 0.26% hits. Boc-VPR-AMC fluorogenic substrate cleavage;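 active = inhibition at or above 40%; inactive = inhibition below 40%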
#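 Material: human alpha-thrombin enzyme / Medium: pH 7.5 Tris (50 mM) with NaCl 150 mM, Tween 20 0.05% / Compound: single-point dosing at 5 µM, 0.2% DMSO / Incubation: enzyme reaction carried out at room temperature / Detection: AMC fluorescence, 355/460 nm / Read-out basis: percent inhibition scaled between no-compound controls and no-enzyme blanks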
# A number is an active result; 0 = inactive; ? = inconclusive; - = not tested or not shown. In the library only some 1% were active in any assay of this set; here they are far more common.
SMILES,FXIIa inh,hK5 inh,FXIa inh,HSV augment,Furin inh,Thrombin inh
FC(F)(F)c1cnc(N2CCCN(C(=S)Nc3ccccc3)CC2)c(Cl)c1,0,0,0,0,0,0
CC1=C(CC(=O)O)c2cc(F)ccc2/C1=C\c1ccc(S(C)=O)cc1 (centres undefined),0,0,0,0,0,0
O=C1NC(=O)/C(=C/c2ccccn2)S1,0,0,0,0,0,0
COc1cc(C(N)=O)cc(Cl)c1OC,46.6,0,0,0,0,0
C[n+]1nc(Nc2cccc(F)c2)sc1-c1ccc(C(=O)O)cc1,0,0,0,0,0,0
N#CC(C#N)=CNc1cccnc1,0,0,0,0,0,0
C=C(C)CNC(=S)N/N=C(\C)c1cccc(NC(C)=O)c1,0,75,49,0,0,0
CCOc1ccc(NC(=O)c2ccc(CNc3c(N4CCCC4)c(=O)c3=O)cc2)cc1,0,0,0,0,0,41.1
Cc1nc2ccccc2c(=O)n1NC(=O)c1cc(Br)ccc1Cl,0,43,47,0,0,51
CC1(C)Cc2nc3nc(SCC(=O)Nc4ccccc4)nc(N)c3cc2CO1,0,-,0,0,0,0
COc1ccc(C(OC(=O)c2ccco2)C(=O)NC(C)(C)C)cc1 (centres undefined),0,0,0,0,0,0
CC(Sc1nnc(-c2ccco2)o1)C(=O)NCCC1=CCCCC1 (centres undefined),0,47,0,0,0,-
CCO[C@@H]1OC(C(=O)N2CCN(Cc3ccccc3)CC2)=C[C@H](C2CC2)[C@H]1CCCO,0,0,0,0,0,0
N/C(Cc1ccccc1)=N\OC(=O)c1cccc2ccccc12,0,0,0,0,0,0
CCN(CC)C(=O)Cn1cc(C(=O)C(=O)NCCCn2ccnc2)c2ccccc21,0,0,0,-,0,95
COc1ccccc1NC(=O)C1CCCCN1S(=O)(=O)c1ccc(F)cc1 (centres undefined),0,0,0,0,0,0
Cn1cc(-c2nnc(-c3ccccc3)o2)c2ccccc21,0,87,0,0,0,0
CCN(Cc1ccccc1)c1ccc(/C=N/NC(=O)c2cccc(S(=O)(=O)N3CCOCC3)c2)cc1,0,56.4,0,0,0,0
CCCNC(=O)N1CCN(c2ncccn2)CC1,0,61,0,0,0,0
Cc1ccnc(NC(=O)CSc2ccccn2)c1,0,0,0,0,0,0
COc1ccc(C(=O)c2coc3ccc(O)c(CN4CCCCC4)c23)cc1,0,47.9,0,0,0,0
Cn1c(SCC(=O)c2ccccc2)nnc1-c1cccc(N)c1,106,60,0,0,0,0
CCN(CC)C(=O)CSc1nc(OC)cc(=O)[nH]1,0,0,0,-,0,0
CC1CCN(CC(=O)Nc2cccc(Cl)c2)CC1,-,0,0,0,0,0
CCN(CC)c1ccc(NC(=O)c2nc3nc(C)cc(C(F)F)n3n2)cc1,0,48.1,0,0,0,0
SMILES,FXIIa inh,hK5 inh,FXIa inh,HSV augment,Furin inh,Thrombin inh
CC(NC(=O)c1cnc2n(c1=O)CCS2)c1ccccc1 (centres undefined),0,41.5,0,0,0,0
NNC(=O)CN1C(=O)Nc2ccc(Br)cc2C1c1ccccc1 (centres undefined),0,41.9,0,0,0,54.7
CCOC(=O)c1ccc(NC(=O)NC2CCN(CC(=O)NCc3ccc4c(c3)OCO4)CC2)cc1,0,0,0,0,0,43.3
CCc1n[n+](CC(=O)c2ccccc2)c(N)s1,0,0,0,0,0,0
O=C(c1ccco1)N1CCN(Cc2cn[nH]c2-c2cccc3ccccc23)CC1,0,0,0,0,0,0
O=C(NCc1cccc(Cl)c1)c1cccc(C(F)(F)F)c1,0,0,0,0,0,0
CC1CCc2cc(F)ccc2N1C(=O)CSc1nnc2c(n1)[nH]c1ccccc12 (centres undefined),0,0,0,0,0,0
O=c1c(Cl)c(Cl)cnn1Cc1ccc(F)cc1,51.9,0,0,0,0,0
COc1ccc(CCNC(=O)CSc2nncs2)cc1,0,0,0,0,0,0
Cc1ccc(C(=O)C(=O)c2ccc(C)c(N)c2)cc1N,40,0,53,0,0,0
O=C(CN1CCNCC1)NCCSc1ccc(Cl)cc1,0,0,0,0,0,0
COCCNC(=O)C(OC(=O)C1=Cc2ccccc2OC1)C(C)C (centres undefined),0,0,0,0,0,0
Cn1cc(C(=O)c2ccc(Cl)cc2Cl)cc1C(=O)N/N=C(\N)COc1ccc(Cl)cc1,0,0,0,0,0,0
CCN(CC)CCN1C(=O)c2ccccc2NC1c1ccccc1F (centres undefined),0,41.4,0,0,0,0
COCCCn1c(=O)/c(=C\c2ccccc2OC(C)C)s/c1=C(/C#N)C(=O)Nc1ccc(C(=O)O)cc1,48.8,0,0,?,0,0
CCOc1ccc(N=C2NN=C(c3cc(C)n(CC4CCCO4)c3C)CS2)cc1 (centres undefined),0,44.7,0,0,0,0
Cc1[nH]c2c(C)cccc2c1CN1CCC(CO)(Cc2ccccc2)CC1,0,0,0,0,0,0
COc1ccc(S(=O)(=O)N2CCCC2C(=O)Nn2cnnc2)cc1 (centres undefined),43.3,0,0,0,0,0
O=C(Nc1ccccc1N1CCOCC1)c1ccc2nc[nH]c2c1,0,0,0,0,0,56
COc1ccccc1C(=O)NC(C)C(c1cccs1)N1CCOCC1 (centres undefined),0,0,0,0,30.9,0
Cc1nn(C)c(C)c1/C=C(/C(=O)C(C)(C)C)n1cncn1,0,0,0,0,0,0
COc1ccc(C(=O)CSc2nc3ncccc3[nH]2)cc1OC,102.4,0,0,0,0,0
CC(C)(C)c1ccc(C(=O)CSc2nc3ccccc3c(=O)[nH]2)cc1,0,40.2,0,0,0,0
COc1ccc(OC)c(CN2CCN(C(=O)c3cccc4ccccc34)CC2)c1,0,44.0,0,0,0,0
COCCn1c(N)c(C(=S)NC(=O)c2cccs2)c(=O)[nH]c1=O,0,90,0,0,0,0
CCOC(=O)c1c(C)nc(-c2ccccc2)nc1NC(=O)CC,0,58,0,0,0,0
